Compound activity as filed in PubChem.
The list is not random: actives were taken first. Their share in the collection is about 12%.
WT yeast gro inh: growth inhibition of WT yeast, mitochondrial fusion screen | inhibition, % at 10 µM | 190,000 tested, 2.1% active | mitochondrial fusion phenotypic screen, WT strain; in the data active means inhibition above about 58%; tested in S. cerevisiae
Diaphorase inh: counter-screen for diaphorase-based assays: diaphorase inhibitors and chemical oxidizers. 190,000 tested, 0.69% active. diaphorase resazurin-to-resorufin fluorescence, NADH, 16 min; bacterial (C. kluyveri) enzyme, not human. inhibition, % at 20 µM. AID 1217;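 active means primary screen inhibition at 20 µM above a set limit, cut at about 50% in these data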;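 further: plate controls were DMSO with full reaction for no effect and wells lacking NADH for full effect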
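Benchmarks: positive control wells lacking NADH, neutral wells with DMSO only. System: bacterial diaphorase enzyme (C. kluyveri). Input: 0.14 U/mL diaphorase, enzyme working solution. Detection: resorufin fluorescence, excitation 544 nm, emission 590 nm. Times: 16-min room-temperature incubation before reading.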
Diaphorase act: diaphorase activation or chemical reduction counter-screen | Diaphorase/resazurin coupled assay, resorufin fluorescence, 16 min; active compounds read high; 1 = vehicle wells, 0 = NADH-free wells | activation factor at 20 µM | 190,000 tested, 0.005% active;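 active means diaphorase activity raised at least twofold by the compound at 20 µM; inactive means activation factor below 2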
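Material: purified diaphorase enzyme from Clostridium kluyveri / Medium: HEPES pH 7.4 buffer with MgCl2 and Tween 20 / Schedule: enzyme reaction of 16 min at room temperature / Measured by: resorufin fluorescence, excitation 544 nm, emission 590 nm / Evaluation: rise in resorufin formation, marking diaphorase activation or chemical reduction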
KCC2 mod: modulators of human KCC2 chloride dependent transport | 190,000 tested, 2.2% active | KCC2 cells, thallium flux FluoZin-2 fluorescence | B-score of Tl+ flux slope (higher = more flux/activation; lower = inhibition) at 10 µM;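 active means thallium flux slope and its plate-corrected score both differing from the plate sample mean at a set confidence after two filtering rounds, in either direction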;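 further: slope of fluorescence scaled to starting intensity during 10 to 20 s after thallium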
Target sequence (Q9H2X9 whole entry, looked up): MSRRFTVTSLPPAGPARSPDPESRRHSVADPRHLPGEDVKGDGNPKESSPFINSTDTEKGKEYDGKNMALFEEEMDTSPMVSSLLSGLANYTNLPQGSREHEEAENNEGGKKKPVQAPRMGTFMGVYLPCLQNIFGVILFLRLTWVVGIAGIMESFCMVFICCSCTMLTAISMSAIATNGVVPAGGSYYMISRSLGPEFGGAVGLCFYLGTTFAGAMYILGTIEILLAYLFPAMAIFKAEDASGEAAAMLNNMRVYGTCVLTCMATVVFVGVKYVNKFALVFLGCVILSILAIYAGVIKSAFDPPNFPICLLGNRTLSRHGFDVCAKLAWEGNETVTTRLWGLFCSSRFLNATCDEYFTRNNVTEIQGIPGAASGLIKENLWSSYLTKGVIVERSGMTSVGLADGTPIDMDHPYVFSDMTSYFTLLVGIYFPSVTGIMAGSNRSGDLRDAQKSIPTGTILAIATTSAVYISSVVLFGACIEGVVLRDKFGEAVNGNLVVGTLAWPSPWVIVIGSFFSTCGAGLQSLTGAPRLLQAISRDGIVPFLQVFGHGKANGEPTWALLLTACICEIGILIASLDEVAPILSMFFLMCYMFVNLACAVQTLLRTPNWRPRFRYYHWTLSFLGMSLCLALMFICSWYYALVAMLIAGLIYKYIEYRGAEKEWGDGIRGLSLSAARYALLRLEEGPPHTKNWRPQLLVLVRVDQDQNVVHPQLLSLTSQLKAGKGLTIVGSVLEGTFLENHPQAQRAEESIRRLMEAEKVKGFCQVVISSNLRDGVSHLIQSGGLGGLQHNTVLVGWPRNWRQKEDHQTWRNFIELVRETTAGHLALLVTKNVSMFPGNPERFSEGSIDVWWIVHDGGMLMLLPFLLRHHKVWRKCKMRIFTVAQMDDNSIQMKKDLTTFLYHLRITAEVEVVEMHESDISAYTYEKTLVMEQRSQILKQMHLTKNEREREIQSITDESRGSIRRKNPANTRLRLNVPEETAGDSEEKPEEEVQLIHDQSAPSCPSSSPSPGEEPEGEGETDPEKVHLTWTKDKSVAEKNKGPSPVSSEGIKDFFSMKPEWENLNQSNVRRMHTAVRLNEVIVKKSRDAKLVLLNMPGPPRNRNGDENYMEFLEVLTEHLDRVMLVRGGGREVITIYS
L major viab: inhibitors of Leishmania major promastigote growth. Leishmania major promastigotes, resazurin fluorescence viability. inhibition, % at 10 µM. 200,000 tested, 9% active. AID 1063; in the data active means inhibition above about 50%;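 further: promastigotes grown with compound for 44 hours at 28 °C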
ROMK primary: human ROMK K+ channel modulation, primary screen | P48048 | Tet-inducible ROMK, thallium flux fluorescence; actives lie on both sides | B-score at 10 µM | 130,000 tested, 2% active | AID 1918;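 active means signal ratio slope over the read window, or its plate-corrected B-score, at least 3 SD from the plate mean, either direction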;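 further: B-score of the F/F0 ratio slope over 7 to 12 s after thallium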
KCC2 sec1: KCC2 (human) modulation, secondary assay | shares compounds with KCC2 mod | HEK293-KCC2, thallium flux, FluoZin2 fluorescence; active compounds read high | normalised thallium flux (F/F0 slope) at 10 µM | 3,700 tested, 15% active | AID 1713;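 active means thallium flux slope above the same plate's solvent-only control mean plus 3 SD; inconclusive means the two replicate wells disagree; inactive means no significant difference from solvent-only control wells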
KCC2 bumet counter: thallium flux despite bumetanide block in KCC2 cells, secondary assay 3 | shares compounds with KCC2 mod | HEK293-KCC2 + bumetanide/ouabain, thallium flux FluoZin2; active compounds read high | normalized thallium flux at 10 µM | 3,700 tested, 49% active | AID 1714;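 active means thallium entry rate above the same plate's blocked-transporter control wells by more than 3 SD; inconclusive means the two repeat wells disagree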;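 further: raw slope of fluorescence over initial fluorescence between 10 and 20 s after thallium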
KCC2 sec2: KCC2 (human) modulation, second secondary assay; 3,700 tested, 23% active; shares compounds with KCC2 mod; HEK293-KCC2, thallium flux FluoZin2 fluorescence; actives lie on both sides; F/F0 rise rate, 10–20 s post-thallium; normalized thallium flux at 10 µM;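 active means thallium flux slope more than 3 SD above or below the plate's solvent-only control mean, mostly below; inconclusive means the two repeat wells disagreed; inactive means no significant shift from solvent-only controls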;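 further: raw slope with 0.1% DMSO as baseline and bumetanide as block control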
HEK counter1: counter-screen for KCC2 modulators: effect in parental HEK293 cells. shares compounds with KCC2 mod. thallium flux FluoZin2, ouabain; baseline-ratio fluorescence slope, 10–20 s after thallium. thallium flux rate (normalised fluorescence) at 10 µM. 3,700 tested, 46% active. AID 1716;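 active means thallium flux rate significantly above the same plate's solvent-only control wells, beyond their mean plus 3 SD; inconclusive means the two replicate wells gave conflicting results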
KCC2 retest ouab: confirmation of human KCC2 modulators with ouabain; shares compounds with KCC2 mod; HEK293-KCC2, thallium flux FluoZin2 fluorescence; bidirectional: low = inhibitor, high = activator; raw Tl+ flux slope (below DMSO = inhibition, above = activation) at 10 µM; 3,700 tested, 48% active; AID 1717;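 active means thallium flux slope beyond 3 SD from same-plate DMSO control mean in most replicates, usually higher, sometimes lower; inconclusive means repeat tests gave conflicting results; inactive means no significant difference from controls in most replicates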;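 further: slope of initial-normalized fluorescence between seconds 10 and 20 after thallium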
HEK293 Tl flux2: acts in parental HEK cells, second KCC2 counter-screen; 3,700 tested, 33% active; HEK293 parental, thallium flux FluoZin-2 fluorescence slope; AID 1718; shares compounds with KCC2 mod; thallium flux slope at 10 µM;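 active means thallium flux slope above the same plate's solvent-control mean plus 3 SD in both duplicate wells; inconclusive means duplicate wells that disagreed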;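 further: run without ouabain in cells lacking the KCC2 cotransporter; slope of fluorescence scaled to its starting value between 10 and 20 s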
* hit, by the source's call; u = inconclusive; x = no result given.

SMILES	WT yeast gro inh	Diaphorase inh	Diaphorase act	KCC2 mod	L major viab	ROMK primary	KCC2 sec1	KCC2 bumet counter	KCC2 sec2	HEK counter1	KCC2 retest ouab	HEK293 Tl flux2
Cc1ccc2c(CN3CCN(S(=O)(=O)/C=C/c4ccccc4)CC3)cc(=O)oc2c1	3.1	20.2	0.8	-0.0305	21.5	-0.75	x	x	x	x	x	x
CSc1ccccc1C(=O)NCc1ccc(C)cc1	-14.8	-23.4	1.2	0.935	-0.4	0.309	x	x	x	x	x	x
Cc1ccc(-c2csc3ncnc(SCC(N)=O)c23)cc1	4.2	17.0	0.8	7.89*	-11.1	1.43	0.0178*	0.0603*	0.0383	u	0.0498*	u
CCOC(=O)c1sc(NC(=S)NC(=O)c2ccccc2)nc1C	10.9	9.7	0.9	54.4*	-5.6	1.56	0.00554	0.0892*	0.0709*	0.0629*	0.0807*	0.0553*
Cn1c(-c2ccc3nc(N)sc3c2)nc2cc(N)ccc21	4.7	-2.3	1	x	33.5	1.82	u	u	0.0306	0.00823	0.0192	0.0102
c1ccc(CNc2nc(N3CCN(Cc4ccccc4)CC3)nc3ccccc23)cc1	x	x	x	-0.684	x	x	x	x	x	x	x	x
CCOC(=O)C1CCN(C2CC(=O)N(c3cccc(Cl)c3)C2=O)CC1 (centres undefined)	-23.2	5.7	0.9	3.03*	-3.5	x	0.00843	0.00846*	0.0319	0.00747	0.0215	0.00983
Cc1cc(C)c2c(N)c(C(=O)N/N=C/c3ccccc3)sc2n1	x	x	x	0.375	x	0.00837	x	x	x	x	x	x
CCCCCCCn1c(NC(=O)CC)nc2ccccc21	x	x	x	6.55*	x	x	u	0.0271*	0.0306	0.0107*	0.0249	0.0112*
Cc1ccc(-c2nn(Cc3ccccc3)cc2/C=C/C(=O)O)cc1	-6.5	-3.0	1	-4.47*	-4.5	x	0.00954	0.00626	0.0249*	0.00819	0.0133*	0.0116
CCOC(=O)CSc1ccc(C(=O)N2CCN(C)CC2)cc1[N+](=O)[O-]	-17.3	6.4	0.9	-0.0926	-4.8	0.671	x	x	x	x	x	x
COc1ccc([N+](=O)[O-])cc1/C=N/NC(=O)CNC(=O)C(c1ccccc1)c1ccccc1	18.7	17.9	0.8	0.138	-1.2	x	x	x	x	x	x	x
CCOC(=O)N1CCN(CC(=O)Nc2cccc(Br)c2)CC1	6.5	15.7	0.8	1.27	-5.0	0.518	x	x	x	x	x	x
CC1=CC(C)(C)N2C(=O)C3(C(C#N)=C(N)OC4=C3C(=O)CCC4)c3c(C)c(C)cc1c32 (centres undefined)	-27.7	3.3	1	-0.0142	13.6	x	x	x	x	x	x	x
O=C1NC(=O)/C(=C/c2cccc([N+](=O)[O-])c2)N1	x	x	x	0.731	x	x	x	x	x	x	x	x
Cc1onc(-c2c(Cl)cccc2Cl)c1C(=O)NC(=S)N1CCOCC1	x	x	x	8.58*	x	x	0.011*	0.0186*	0.029	0.0119*	u	0.00989
COc1cccc(NC(=O)COC(=O)c2nc3nccc(C)n3n2)c1	-18.6	-11.1	1.1	-5.45*	-2.1	x	0.0077	0.0042	0.0296	u	0.0182	0.0106
CCOc1ccc(Cl)cc1S(=O)(=O)n1cnc2cc(C)c(C)cc21	17.1	1.6	1	-0.594	11.5	1.6	x	x	x	x	x	x
Cc1ccc(Cn2c(=S)[nH]c3ccc(N4CCOCC4)cc3c2=O)o1	-0.3	28.3	0.7	13.9*	-9.6	x	0.0113	0.00977*	0.0355	u	0.0238	0.0119
Cc1cccc(-c2nc(=S)c3c(n2Cc2ccco2)CCCC3)c1	7.2	10.1	0.9	20.9*	12.4	0.0105	0.0064	0.0207*	0.0322	0.0175*	0.0316*	0.0154*
CSc1ccc(NC(=O)NCCN2CCc3ccccc3C2)cc1	1.3	11.2	0.9	-3.89*	30.9	x	0.0145	0.00506	0.0249*	0.00724	0.0151	0.00987
Cc1ccc(C2=NC3(CCCC3)NC2=S)cc1	8.3	2.5	1	5.57*	7.4	-0.763	0.011	0.0187*	0.0302	0.0112*	0.0235	u
CCc1ccc(NC(=O)Cn2cccc2)cc1	-6.7	1.6	1	1.64	1.1	x	x	x	x	x	x	x
O=C1C2C3C=CC(CC3)C2C(=O)N1/N=C/c1c(O)ccc2ccccc12 (centres undefined)	8.5	34.0	0.7	3.3*	-4.6	0.25	0.00905	0.006	0.0313	0.00772	0.022	0.0105
c1coc(-c2nnc3n2C2(CCCC2)Cc2ccccc2-3)c1	-6.8	12.0	0.9	0.606	15.1	x	x	x	x	x	x	x
SMILES	WT yeast gro inh	Diaphorase inh	Diaphorase act	KCC2 mod	L major viab	ROMK primary	KCC2 sec1	KCC2 bumet counter	KCC2 sec2	HEK counter1	KCC2 retest ouab	HEK293 Tl flux2
CCOc1ccc(-n2c(=S)sc3c(=O)[nH]c(SCC(=O)NC(C)CC)nc32)cc1 (centres undefined)	1.5	32.3	0.7	1.25	-8.4	0.57	x	x	x	x	x	x
Cc1ccc(OC(=O)CCC(=O)NC(C)c2ccccc2)cc1 (centres undefined)	14.8	15.7	0.8	-2.61	-2.9	0.475	x	x	x	x	x	x
CCC1(c2ccccc2)NC(=S)N(c2ccc(C)c(C)c2)N1 (centres undefined)	68.6*	19.3	0.8	41.8*	12.2	0.608	0.0422*	0.106*	0.0382	0.0553*	0.0595*	0.0171*
N#Cc1nc(COc2ccccc2F)oc1N1CCCCCC1	-9.2	18.2	0.8	x	2.6	x	x	x	x	x	x	x
CCOC(=O)N1CCN(C(=O)CN(C2CCCCC2)S(=O)(=O)c2c(C)cc(C)cc2C)CC1	22.2	11.7	0.9	-1.38	36.1	-1.49	x	x	x	x	x	x
CCn1c(=O)c2cc(C(=O)N(C)c3cc(C)ccc3OC)sc2c2ccccc21	x	x	x	-2.97*	x	0.14	0.00851	u	0.0331	0.00556*	0.0187	u
CCCCn1c(=S)[nH]c2ccc(N3CCOCC3)cc2c1=O	-15.1	22.3	0.8	12*	-4.9	0.466	0.0143*	0.0308*	0.034	0.03*	0.0319*	0.0163*
Cc1ccc(NC(=O)NC(=O)CN2C(=O)NC3(CCCCCCC3)C2=O)c(C)c1	18.7	22.3	0.8	-5.52*	1.3	x	0.00988	0.0074	0.0349	0.00473	0.0204	0.0123
CC(=O)NC1=NN(C(C)=O)C2(S1)C(=O)N(C(C)C)c1ccc(C)cc12 (centres undefined)	24.4	6.8	0.9	x	-9.1	0.0497	0.00674	0.00492	0.0285	0.00821	0.0189	0.0111
